This is a sample that favours compounds with a hit; in the whole collection about 2.8% have one here.
dFosB act – activators of mouse delta FosB homodimer; AID 493131; purified delta FosB, TAMRA-CDK5 oligo fluorescence polarization; percent of positive-control signal above neutral wells; P13346; activation, % at 25 µM; 340,000 compounds, 0.99% hits;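 active = mean activation above about 17%, with every replicate also reaching it, limit read from the data, passing the limit was not always enough; inconclusive = only one of the two conditions met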
SR-BI HDL uptake – inhibitors of mouse SR-BI mediated HDL lipid uptake; ldlA[mSR-BI] CHO cells, DiI-HDL uptake fluorescence, 3 h; AID 488896; Q61009; inhibition, % at 12.5 µM; 320,000 compounds, 0.96% hits;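 active = mean replicate inhibition of at least 70% and a set share of replicates each scoring 70 or more; inconclusive = meets just one of the two criteria; inactive = fails both criteria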
Target sequence (Q61009 whole entry, looked up): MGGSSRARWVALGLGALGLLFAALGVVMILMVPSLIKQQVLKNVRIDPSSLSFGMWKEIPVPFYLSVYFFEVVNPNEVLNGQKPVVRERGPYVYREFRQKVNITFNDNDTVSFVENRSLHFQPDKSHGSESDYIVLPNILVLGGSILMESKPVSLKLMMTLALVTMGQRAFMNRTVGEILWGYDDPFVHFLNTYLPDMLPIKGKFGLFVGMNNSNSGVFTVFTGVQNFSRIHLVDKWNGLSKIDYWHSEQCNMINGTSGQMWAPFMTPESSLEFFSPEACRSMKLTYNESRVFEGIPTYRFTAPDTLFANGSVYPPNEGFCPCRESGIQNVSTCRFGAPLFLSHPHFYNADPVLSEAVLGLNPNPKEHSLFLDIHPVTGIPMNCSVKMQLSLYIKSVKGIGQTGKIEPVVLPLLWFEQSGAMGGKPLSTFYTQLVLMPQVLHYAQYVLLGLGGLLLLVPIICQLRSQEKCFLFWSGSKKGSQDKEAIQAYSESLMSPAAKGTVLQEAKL
SR-BI DiI-HDL act – activators of SR-BI mediated HDL lipid uptake; AID 504775; activation, % at 12.5 µM; CHO ldlA[mSR-BI] cells, DiI-HDL uptake fluorescence, 3 h; 100 = double the neutral-control signal; 320,000 compounds, 0.096% hits;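 active = mean replicate activation of at least 60% and every replicate at or above 60%; inconclusive = mean or all-replicate condition met, but not both; inactive = mean below 60% and not all replicates reaching 60%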
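Assay system: CHO ldlA[mSR-BI] cells, LDL receptor-null, SR-BI overexpressing; medium: Ham's F12 with 0.5% BSA, HEPES 25 mM, pH 7.4; also added: DiI-HDL 10 µg/mL; timing: 3 h uptake period with compound, 37 °C; signal: DiI fluorescence, bottom read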
CAL PDZ FP-1 – blocks peptide binding to the human CAL PDZ domain | inhibition, % at 24.9 µM | purified CAL PDZ, TMR-peptide fluorescence polarization, 1 h | 300,000 compounds, 0.92% hits | Q9HD26;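 active = mean inhibition of at least 30% with at least half of replicates also reaching 30%; inconclusive = no clear call, values can overlap the other calls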
CAL PDZ FP-2 – inhibitors of human CAL PDZ peptide binding; purified CAL PDZ, TMR-peptide fluorescence polarization, 1 h; inhibition, % at 20 µM; 330,000 compounds, 0.02% hits;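 active = highest replicate inhibition of at least 40%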
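Material: tagged CAL PDZ domain; buffer or medium: 25 mM sodium phosphate pH 7.4, 150 mM NaCl, TCEP, IgG, Thesit; compound dosing: single point, 20 µM; schedule: 1 h incubation at room temperature before polarization reading; measured by: FP readout, S and P plane fluorescence; read-out basis: percent inhibition from loss of millipolarization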
Each line names hits and unclear results; the compound was inactive in the other large screens.

O=C(COC(=O)/C=C/c1cccc(Br)c1)Nc1cccc(S(=O)(=O)NC2=NCCC2)c1	none (no result: CAL PDZ FP-1)
COc1ccc(NC(=O)CN2CCN(CC(=O)Nc3ccc(F)cc3F)CC2)cc1	none
CC(=O)OCC12COC3c4ccccc4OC(C)(CC1C)C3C2C (centres undefined)	CAL PDZ FP-1 50.5
CC(C)NC[C@@H](O)COc1ccc(CC(N)=O)cc1	none
Cc1ccc(-c2nc(CS(=O)CC(=O)NC(C)CCc3ccccc3)c(C)o2)cc1 (centres undefined)	none
Cc1cc(C)cc(OCC(=O)N/N=C/c2ccco2)c1	none
Cc1ccc(OCCn2cc(/C=C(\C#N)C(=O)NCC3CCCO3)c3ccccc32)cc1C (centres undefined)	SR-BI HDL uptake 75.6
CC(=O)Nc1ccc(S(=O)(=O)NCCC(=O)Nc2cc(C)ccn2)cc1	CAL PDZ FP-1 30
CN(C(=O)c1cc2ccccc2oc1=O)C1(C)CCS(=O)(=O)C1 (centres undefined)	CAL PDZ FP-1 47.4
COc1cc(/C=C/c2nnc3c4ccccc4ncn23)cc(OC)c1OC	dFosB act 27.1
CCCSc1nc2c(cnn2-c2ccccc2)c(=O)[nH]1	none (no result: CAL PDZ FP-1)
CCCCCCCN1C(Nc2ccccc2)=NC[C@@H]1CC(C)C	none
C/C(=N\NC(=O)c1nn(C)c(C)c1Br)c1ccc(NC(=O)C2CCCC2)cc1	SR-BI HDL uptake 80.4
Cc1ccc(C(=O)c2cc([N+](=O)[O-])ccc2N2CCOCC2)c(C)c1	SR-BI HDL uptake 81.0
CCN1/C(=C/c2ccc3cc(C)ccc3[n+]2CC)Sc2cc(C)ccc21	none
Cc1ccc2[nH]c(=O)c(COC(=O)C3CCCCC3)cc2c1	CAL PDZ FP-1 active
O=C(CCC(=O)N(CC(=O)NC1CCCC1)Cc1ccc(F)cc1)Nc1nccs1	none (no result: SR-BI HDL uptake, SR-BI DiI-HDL act)
COc1ccc(C(=O)CCC(=O)N2CCN(c3ccccc3)CC2)cc1	none (no result: CAL PDZ FP-1)
COc1cc2c(cc1OC)C(COc1cc(C)cc(C)c1)N(C(C)=O)CC2 (centres undefined)	none
CC[C@]12c3[nH]c4cc(CCC(=O)N(C)C)ccc4c3CCN1C(=O)[C@@H](CC(=O)NCCCN(C)C)C[C@@H]2C(=O)N1CCN(C(=O)C2CC2)CC1	none
COc1ccc(C(=O)Nc2cc3c4c(c2)C(C)C(=O)N4CCC3)cc1OC (centres undefined)	SR-BI HDL uptake 78.6
Cc1nc2c(sc(=S)n2Cc2ccco2)c(=O)n1CC(=O)Nc1ccccc1Cl	dFosB act 56.4
COc1ccc(-c2oc(=O)c3cc(OC)c(OC)cc3c2C#CCCCO)cc1	SR-BI HDL uptake 78.2
CCC(C)C(=O)N1c2ccccc2C(=C2SC(C(=O)OC)=C(C(=O)OC)S2)C(=S)C1(C)C (centres undefined)	SR-BI HDL uptake 89.2
C/C(=N\NS(C)(=O)=O)c1ccccc1	CAL PDZ FP-1 94
COc1ccc(-n2c(SCC(=O)Nc3cc(C)on3)nc3c([nH]c4ccccc43)c2=O)cc1	none (no result: CAL PDZ FP-1)
Nc1nc(NCC(=O)O)nc(NCc2ccccc2)c1[N+](=O)[O-]	none
CN(C)c1ccc(/C=C/c2nc3ccccc3s2)cc1	none
COc1cccc(C(=O)NNC(=O)c2ccc3ccccc3c2O)c1	SR-BI HDL uptake 108
O=C(O)CC(C(=O)Nc1ccc(Cl)cc1Cl)C1CCCO1 (centres undefined)	none
CCOCCCNCC(=O)Nc1ccc(S(=O)(=O)NC(C)CC)cc1 (centres undefined)	none
CN(Cc1ccc(Cl)s1)C(=O)CNC(=O)CNC(=O)c1ccc(Cl)cc1Cl	none
C=CCc1cccc(/C=N/NC(=O)c2ccc3nc[nH]c3c2)c1O	dFosB act 19, SR-BI HDL uptake inconclusive
Cc1ccc(NC(=O)CSc2nnc(CNC(=O)c3ccco3)o2)cc1	none
CCCCNC(=O)CC1S/C(=N/N=C/c2ccc(OC)cc2)NC1=O (centres undefined)	none
Cc1cccc(NC(=O)c2ccc(OCc3c(C)noc3C)cc2)c1	SR-BI HDL uptake 73
CCc1ccc2nc(NC(=O)Cn3cnc4ccccc4c3=O)sc2c1	dFosB act 154
COc1ccc(Nc2nc(N)c([N+](=O)[O-])c(NCc3ccccc3)n2)cc1	dFosB act 29.0
O=S(=O)(c1cccs1)N1CCc2ccccc21	dFosB act 29
COc1cc(C(=O)Nc2ccccc2-c2nnn(CC(N)=O)n2)cc(OC)c1OC	none
Cc1cc(C)cc(N(C(=O)c2csnn2)C(C(=O)NC2CCCC2)c2cccnc2)c1 (centres undefined)	none (no result: SR-BI HDL uptake, SR-BI DiI-HDL act)
COc1ccccc1OCCNC(=O)CN1C(=O)NC2(CCCCC2)C1=O	none
COc1ccccc1C(=O)NC(=O)COC(=O)c1nc2nc(C)cc(C)n2n1	none
Nc1c(Cl)cc(C2=NCCn3nc4ccccc4c32)cc1Cl	SR-BI HDL uptake 73
O=C(Nc1ccc(-c2ccccc2)cc1)c1ccc2c(c1)S(=O)(=O)c1ccccc1C2=O	SR-BI HDL uptake 84
N#Cc1sc2nc(-c3cccs3)cc(-c3ccccc3)c2c1N	SR-BI HDL uptake 84.0
O=C(COC(=O)c1ccc(Br)o1)NCc1ccc(Cl)cc1	CAL PDZ FP-1 30.6
Cc1ccc(NC(=O)CC2S/C(=N/N=C/C=C/c3ccccc3)NC2=O)cc1Cl (centres undefined)	none
COc1ccc(-c2ccc(NCCC3=CCCCC3)nn2)cc1OC	SR-BI HDL uptake 74.9
COc1ccc(Br)cc1CNc1ccc(O)cc1	none (no result: SR-BI HDL uptake, SR-BI DiI-HDL act)
COc1ccc(C)cc1Nc1nc(-c2c[nH]c3ccccc23)cs1	dFosB act 27
CCOC(=O)C1=C(COC(=O)COc2ccc(OCC)cc2)NC(=O)NC1C (centres undefined)	none
CCOC(=O)C1(CCc2ccccc2)CCN(C(=O)C2CCOCC2)CC1	SR-BI HDL uptake 80.3
Cc1cccc(C(=O)NN/C=C/C(=O)c2ccccc2)c1	SR-BI HDL uptake 89 (no result: CAL PDZ FP-2)
Cn1c(=O)n(C)c2cc(NC(=O)c3ccccc3NS(C)(=O)=O)ccc21	CAL PDZ FP-1 80
COc1ccccc1NC(=O)CN1CCN(CC(=O)Nc2ccc(F)cc2)CC1	none
O=C(Nc1ccc(Cl)cc1)[C@@H]1[C@@H]2C(=O)N(c3cccc(F)c3)C(=O)[C@@H]2[C@H]2C=CC=NN21	none
CCOc1cccc2sc(N(CCN(C)C)C(=O)c3cc4ccccc4cc3OC)nc12	dFosB act inconclusive
OC(CNCc1ccc2c(c1)OCO2)COc1ccc(F)cc1 (centres undefined)	none
O=C1NC(=Nc2ccc(Cl)cc2)/C(=C/c2ccco2)S1	SR-BI HDL uptake 82
Cc1cc(C)c2nc(NNC(=O)c3ccc(S(=O)(=O)N4CC(C)CC(C)C4)cc3)sc2c1 (centres undefined)	SR-BI HDL uptake 138.7
CC(=O)c1cccc(CN2CCN(Cc3ccc(C)cc3)C(CCO)C2)c1 (centres undefined)	none (no result: SR-BI HDL uptake, SR-BI DiI-HDL act)
Cc1ccsc1/C=N/NC(=O)c1nnn(-c2nonc2N)c1-c1ccc2c(c1)OCO2	none
O=C(CC1Nc2ccccc2NC1=O)NC1CCCCC1 (centres undefined)	none
